Data published in ChEMBL document CHEMBL4765371, “Synthesis and evaluation of Na/K-ATP-ase inhibiting and cytotoxic in vitro activities of oleandrigenin and its selected 17β-(butenolidyl)- and 17β-(3-furyl)- analogues” (Eur J Med Chem, 2020).
Calls of active or inactive are those of the source. The calls are words filed in the database; no cut-off is given here.

Columns and labels:
[1] = test system: HeLa; experiment: Cytotoxicity against human HeLa cells assessed as reduction in cell viability incubated for 72 hrs by resazurin assay; assay type: functional, cell-based
Outline: (§1)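 Cells (CEM, HeLa, MCF7, BJ fibroblasts) exposed to compounds for 72 h, viability read by resazurin staining. Values are means ± SD from at least three independent experiments run in triplicate.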

[2] = organism: Sus scrofa; experiment: Inhibition of porcine kidney Na+/K+ ATPase at 50 uM assessed as enzyme residual activity using ATP as substrate incubated for 2 mins followed by substrate addition and measured after 6 mins (reference value: 100 +/-3.16%); assay type: tissue-based; conditions: time 8.0 min
[3] = test system: MCF7; experiment: Cytotoxicity against human MCF7 cells assessed as reduction in cell viability incubated for 72 hrs by resazurin assay; assay type: functional, cell-based; conditions: MCF7, 72 h; outline: as §1
[4] = test system: BJ; experiment: Cytotoxicity against human BJ cells assessed as reduction in cell viability incubated for 72 hrs by resazurin assay; assay type: cell-based; outline: as §1
[5] = test system: CCRF-CEM; experiment: Cytotoxicity against human CEM cells assessed as reduction in cell viability incubated for 72 hrs by resazurin assay; assay type: functional, cell-based; outline: as §1
[6] = test system: HeLa; experiment: Induction of apoptosis in human HeLa cells assessed as fold increase in caspase 3/7 activity at 1 to 10 uM incubated for 24 hrs by fluorescence based assay relative to control; assay type: functional; conditions: dose 1-10 µM
[7] = test system: HeLa; experiment: Downregulation of p53 protein expression in human HeLa cells at 1 to 10 uM incubated for 24 hrs by Western blotting analysis; assay type: functional, cell-based; conditions: dose 1-10 µM
Outline: (§2)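 HeLa cells treated 24 h at 1 and 10 µM. Lysates resolved by SDS-PAGE and immunoblotted for PARP-1, caspase-7 zymogen and fragment, Mcl-1, Bcl-2, p53, phospho-Rb, total Rb, phospho-Src (Tyr416) and total Src. β-actin used as loading control. Compared with untreated controls; three repeats.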

[8] = test system: HeLa; experiment: Induction of apoptosis in human HeLa cells assessed as increase in PARP-1 cleavage at 10 uM incubated for 24 hrs by Western blotting analysis; assay type: functional, cell-based; outline: as §2
[9] = test system: HeLa; experiment: Effect on Src kinase protein expression in human HeLa cells at 1 uM incubated for 24 hrs by western blot analysis; assay type: functional, cell-based; outline: as §2
[10] = test system: HeLa; experiment: Induction of apoptosis in human HeLa cells assessed as downregulation of Bcl2 protein expression at 1 uM incubated for 24 hrs by Western blotting analysis; assay type: functional, cell-based; outline: as §2
[11] = test system: HeLa; experiment: Induction of cell cycle arrest in human HeLa cells assessed as decrease in accumulation of cells at G0/G1 phase at 1 to 10 uM incubated for 24 hrs by PI staining based flow cytometry analysis relative to control; assay type: functional; parameters: scale not given: the % may be the effect or the level left; conditions: dose 1-10 µM
Outline: (§3)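 HeLa cells treated 24 h at 1 or 10 µM, then harvested, fixed and stained with propidium iodide. DNA content measured by flow cytometry and cells assigned to subG1 (apoptotic), G0/G1, S and G2/M. Compared with untreated and DMSO-only controls. Means of three independent experiments in triplicate; one-way ANOVA, p < 0.05.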

[12] = test system: HeLa; experiment: Induction of apoptosis in human HeLa cells assessed as downregulation of Mcl1 protein expression at 1 to 10 uM incubated for 24 hrs by Western blotting analysis; assay type: functional, cell-based; conditions: dose 1-10 µM; outline: as §2
[13] = test system: HeLa; experiment: Induction of apoptosis in human HeLa cells assessed as reduction in Rb level at 1 to 10 uM incubated for 24 hrs by Western blotting analysis; assay type: functional, cell-based; conditions: dose 1-10 µM; outline: as §2
[14] = test system: HeLa; experiment: Induction of cell cycle arrest in human HeLa cells assessed as increase in accumulation at G2/M phase at 10 uM incubated for 24 hrs by PI staining based flow cytometry analysis relative to control; assay type: functional; outline: as §3
[15] = test system: HeLa; experiment: Induction of cell cycle arrest in human HeLa cells assessed as increase in accumulation at S phase at 1 to 10 uM incubated for 24 hrs by PI staining based flow cytometry analysis; assay type: functional; conditions: dose 1-10 µM; outline: as §3
[16] = test system: HeLa; experiment: Downregulation of Src kinase activity in human HeLa cells assessed as decrease in Src kinase phosphorylation at Tyr416 residue at 1 uM incubated for 24 hrs by Western blotting analysis
[17] = test system: HeLa; experiment: Induction of cell cycle arrest in human HeLa cells assessed as increase in accumulation at G2/M phase at 1 uM incubated for 24 hrs by PI staining based flow cytometry analysis relative to control; assay type: functional; outline: as §3
[18] = test system: HeLa; experiment: Induction of cell cycle arrest in human HeLa cells assessed as increase in accumulation at subG1 phase at 1 to 10 uM incubated for 24 hrs by PI staining based flow cytometry analysis relative to control; assay type: functional; conditions: dose 1-10 µM; outline: as §3
[19] = test system: HeLa; experiment: Induction of apoptosis in human HeLa cells assessed as reduction in Rb phosphorylation at 1 to 10 uM incubated for 24 hrs by Western blotting analysis; assay type: functional, cell-based; conditions: dose 1-10 µM; outline: as §2
[20] = test system: HeLa; experiment: Induction of apoptosis in human HeLa cells assessed as increase in caspase 7 fragmentation at 1 to 10 uM incubated for 24 hrs by Western blotting analysis; assay type: functional, cell-based; conditions: dose 1-10 µM; outline: as §2
[21] = test system: HeLa; experiment: Induction of apoptosis in human HeLa cells assessed as downregulation of Bcl2 protein expression at 1 to 10 uM incubated for 24 hrs by Western blotting analysis; assay type: functional, cell-based; conditions: dose 1-10 µM; outline: as §2
[22] = test system: HeLa; experiment: Induction of apoptosis in human HeLa cells assessed as reduction in Rb phosphorylation at 1 uM incubated for 24 hrs by Western blotting analysis; assay type: functional, cell-based; outline: as §2

SMILES	IC50 [1] [µM]	Activity [2] [%]	IC50 [3] [µM]	IC50 [4] [µM]	IC50 [5] [µM]	other results
CC(=O)O[C@H]1CC[C@@]2(C)[C@H](CC[C@@H]3[C@@H]2CC[C@]2(C)[C@@H](c4ccoc4)[C@@H](OC(C)=O)C[C@]32O)C1	43.1	79.9	20.2	6.2	14.2	–
CC(C)(C)[Si](C)(C)O[C@H]1CC[C@@]2(C)[C@H](CC[C@@H]3[C@@H]2CC[C@]2(C)[C@@H](c4ccoc4)[C@@H](O)C[C@]32O)C1	26.7	15.1	19.4	5.8	9.9	–
CC(=O)O[C@H]1C[C@]2(O)[C@@H]3CC[C@@H]4C[C@@H](O[Si](C)(C)C(C)(C)C)CC[C@]4(C)[C@H]3CC[C@]2(C)[C@H]1C1=CC(=O)OC1	34.1	79.3	20.3	10.6	17.3	–
CC(=O)O[C@H]1CC[C@@]2(C)[C@H](CC[C@@H]3[C@@H]2CC[C@]2(C)[C@@H](C4=CC(=O)OC4)[C@@H](OC(C)=O)C[C@]32O)C1 [GITOXIGENIN DIACETATE]	1.1	101	1.7	0.2	0.4	fold change (FC) [6]: 2; inhibition [7]: Active; Activity [8]: Active; Activity [9]: inactive; Activity [10]: Active; Activity [11]: 4.4%; Activity [12]: Active; Activity [13]: Active; Activity [14]: 11.9%; Activity [15]: Active; inhibition [16]: Active; Activity [17]: 13.1%; fold change (FC) [18]: 2; Activity [19]: Active; Activity [20]: Active
C[C@]12CC[C@H](O)C[C@H]1CC[C@@H]1[C@@H]2CC[C@]2(C)[C@@H](c3ccoc3)[C@@H](O)C[C@]12O	14.5	7.9	10.6	1.9	3.6	fold change (FC) [6]: 2; inhibition [7]: Active; Activity [8]: Active; Activity [9]: inactive; Activity [11]: 4.4%; Activity [12]: Active; Activity [13]: Active; Activity [14]: Active; Activity [15]: Active; inhibition [16]: Active; Activity [17]: Active; Activity [21]: Active; fold change (FC) [18]: 2; Activity [22]: inactive; Activity [20]: Active
CO[C@H]1C[C@H](O[C@H]2CC[C@@]3(C)[C@H](CC[C@@H]4[C@@H]3CC[C@]3(C)[C@@H](C5=CC(=O)OC5)[C@@H](OC(C)=O)C[C@]43O)C2)O[C@@H](C)[C@@H]1O	–	59.2	–	–	–	–
C[C@]12CC[C@H](O)C[C@H]1CC[C@@H]1[C@@H]2CC[C@]2(C)[C@@H](c3ccoc3)[C@@H](O)[C@H]3O[C@]132	> 50	75.5	> 50	> 50	> 50	–
CC(=O)O[C@H]1C[C@@]23O[C@@H]4OC(=O)C=C4[C@@H]1[C@@]2(C)CC[C@H]1[C@H]3CC[C@@H]2C[C@@H](O)CC[C@@]21C	> 50	83.9	> 50	> 50	> 50	–
CC(=O)O[C@H]1C[C@]2(O)[C@@H]3CC[C@@H]4C[C@@H](O)CC[C@]4(C)[C@H]3CC[C@]2(C)[C@H]1C1=CC(=O)OC1	–	64.8	–	–	–	fold change (FC) [6]: 2; inhibition [7]: Active; Activity [8]: Active; Activity [11]: 4.4%; Activity [13]: Active; Activity [19]: Active; Activity [20]: Active
CC(=O)O[C@H]1C[C@]2(O)[C@@H]3CC[C@@H]4C[C@@H](O)CC[C@]4(C)[C@H]3CC[C@]2(C)[C@H]1c1ccoc1	14.2	42.4	16.1	4	9.4	–
CC(=O)O[C@H]1C[C@]2(O)[C@@H]3CC[C@@H]4C[C@@H](O[Si](C)(C)C(C)(C)C)CC[C@]4(C)[C@H]3CC[C@]2(C)[C@H]1c1ccoc1	> 50	69.1	> 50	> 50	> 50	–
CC(C)(C)[Si](C)(C)O[C@H]1CC[C@@]2(C)[C@H](CC[C@@H]3[C@@H]2CC[C@]2(C)[C@@H](c4ccoc4)[C@@H](O)[C@H]4O[C@]342)C1	32.3	74.4	14	16.3	34.7	–
